Laboratory results published in ChEMBL document CHEMBL1151692, “Substituted hippurates and hippurate analogs as substrates and inhibitors of peptidylglycine alpha-hydroxylating monooxygenase (PHM)” (Bioorg Med Chem, 2008).
Calls of active or inactive are those of the source. No cut-off for these calls is given here. Where a SMILES comes first, the peptide text is derived from it. [ ]: non-standard residue; d: D form. The star is where a group is joined. Dansyl = CN(C)c1cccc2c(S(=O)(=O)*)cccc12; pGlu = O=C1CC[C@@H](C(=O)O)N1; ClAc = O=C(CCl)*; NHOH = ON*

Key:
[1] = target: peptidylglycine alpha-amidating monooxygenase (Rattus norvegicus) (UniProt P14925); assay: Inhibition of rat peptidylamidoglycolate lyase assessed as ascorbate-independent dealkylation of alpha-hydroxy-hipurate; parameters: concentration or dose not given beside the values; details: for inhibition: concentration not given here
[2] = target: T1, Peptidylglycine alpha-amidating monooxygenase (Rattus norvegicus) (UniProt P14925); assay: Inhibition of rat recombinant peptidylglycine alpha-amidating monooxygenase assessed as inhibition of oxygen consumption at 0.9 mM
T1 sequence (whole entry): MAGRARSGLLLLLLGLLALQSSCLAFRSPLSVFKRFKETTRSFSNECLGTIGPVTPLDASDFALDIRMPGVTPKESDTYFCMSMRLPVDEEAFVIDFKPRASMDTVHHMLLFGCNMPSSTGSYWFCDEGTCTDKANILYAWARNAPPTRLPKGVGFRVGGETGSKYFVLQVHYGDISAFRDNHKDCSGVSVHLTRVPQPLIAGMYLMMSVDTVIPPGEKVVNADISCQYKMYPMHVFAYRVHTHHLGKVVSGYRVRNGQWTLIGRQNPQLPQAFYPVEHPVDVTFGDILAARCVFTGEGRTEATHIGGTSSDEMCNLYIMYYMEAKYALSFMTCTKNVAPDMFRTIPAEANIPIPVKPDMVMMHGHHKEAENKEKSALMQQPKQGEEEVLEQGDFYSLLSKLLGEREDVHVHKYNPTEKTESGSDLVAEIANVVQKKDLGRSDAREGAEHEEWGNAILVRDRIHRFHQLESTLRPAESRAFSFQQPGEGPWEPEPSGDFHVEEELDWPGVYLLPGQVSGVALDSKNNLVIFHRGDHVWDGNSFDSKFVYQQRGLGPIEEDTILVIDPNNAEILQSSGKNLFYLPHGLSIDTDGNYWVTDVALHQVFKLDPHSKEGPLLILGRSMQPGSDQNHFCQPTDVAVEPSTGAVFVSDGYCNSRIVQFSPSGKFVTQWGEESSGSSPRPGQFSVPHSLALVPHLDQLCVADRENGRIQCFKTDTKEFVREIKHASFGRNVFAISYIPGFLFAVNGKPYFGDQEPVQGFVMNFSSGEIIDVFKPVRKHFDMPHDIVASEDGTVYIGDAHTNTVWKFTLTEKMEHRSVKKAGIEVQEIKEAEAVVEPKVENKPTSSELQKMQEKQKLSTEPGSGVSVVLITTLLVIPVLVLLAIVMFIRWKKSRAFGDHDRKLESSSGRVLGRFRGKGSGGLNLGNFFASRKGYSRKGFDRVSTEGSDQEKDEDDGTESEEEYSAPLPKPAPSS

[3] = target: T1, Peptidylglycine alpha-amidating monooxygenase (Rattus norvegicus); assay: Inhibition of recombinant rat peptidylglycine alpha-amidating monooxygenase assessed as inhibition of oxygen consumption at 28 mM
[4] = target: T1, Peptidylglycine alpha-amidating monooxygenase (Rattus norvegicus); assay: Inhibition of recombinant rat peptidylglycine alpha-amidating monooxygenase assessed as inhibition of oxygen consumption of N-octanoylglycine at 28 mM
Outline: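 Recombinant type A rat medullary thyroid carcinoma bifunctional PAM (15–50 μg) added to 100 mM MES/NaOH pH 6.0, 30 mM NaCl, 1% ethanol, 0.001% Triton X-100, 10 μg/mL catalase, 1.0 μM Cu(NO3)2, ascorbate, 200 μM N-octanoylglycine as substrate, and 28 mM test compound. The read-out is the initial rate of O2 consumption on an oxygen monitor at 37 °C.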

[5] = target: T1, Peptidylglycine alpha-amidating monooxygenase (Rattus norvegicus); assay: Inhibition of rat recombinant peptidylglycine alpha-amidating monooxygenase in presence of DMSO
[6] = target: T1, Peptidylglycine alpha-amidating monooxygenase (Rattus norvegicus); assay: Inhibition of rat recombinant peptidylglycine alpha-amidating monooxygenase assessed as inhibition of N-dansyl-Tyr-Val-Gly amidation
DU-145 = assay: Antiproliferative activity against human DU145 cells at greater than 500 uM by trypan blue assay; type: functional, cell-based
[7] = target: T1, Peptidylglycine alpha-amidating monooxygenase (Rattus norvegicus); assay: (§1) Activity of rat recombinant peptidylglycine alpha-amidating monooxygenase assessed as stimulation of oxygen consumption
[8] = target: T1, Peptidylglycine alpha-amidating monooxygenase (Rattus norvegicus); assay: Ratio of Vm(app) to Km(app) for rat recombinant peptidylglycine alpha-amidating monooxygenase relative to hippuric acid
Outline: (§2)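 Recombinant rat type A medullary thyroid carcinoma PAM (bifunctional), 15–50 μg, in 100 mM MES/NaOH pH 6.0, 30 mM NaCl, 1% ethanol, 0.001% Triton X-100, 10 μg/mL catalase, 1.0 μM Cu(NO3)2, 5.0 mM ascorbate, ~200 μM O2, 37 °C. Substrate generally 0.3–5.0 KM,app. Initial O2 consumption rates read by oxygen monitor and fit to Michaelis–Menten.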

[9] = target: T1, Peptidylglycine alpha-amidating monooxygenase (Rattus norvegicus); assay: Ratio of Vm(app) to Km(app) for rat recombinant peptidylglycine alpha-amidating monooxygenase
Outline: as §2

[10] = substrate: Cc1ccccc1C(=O)NCC(=O)O; assay: as §1
[11] = substrate: O=C(O)CNC(=O)c1ccc(Br)cc1; assay: as §1
[12] = substrate: O=C(O)CNC(=O)CNC(=O)CCl; assay: as §1
[13] = substrate: O=C(O)CNC(=O)c1ccc([N+](=O)[O-])cc1; assay: as §1
[14] = substrate: O=C(O)CNC(=O)/C=C/c1ccccc1; assay: as §1
[15] = substrate: O=C(O)CNC(=O)c1ccc(O)cc1; assay: as §1
[16] = substrate: Cc1cccc(C(=O)NCC(=O)O)c1; assay: as §1
[17] = substrate: O=C(O)CNC(=O)/C=C/c1ccco1; assay: as §1
[18] = substrate: O=C(O)CNC(=O)c1ccc(C(F)(F)F)cc1; assay: as §1
[19] = substrate: O=C(O)CNC(=O)CNC(=O)c1ccc([N+](=O)[O-])cc1; assay: as §1
[20] = substrate: O=C(O)CNC(=S)CCc1ccccc1; assay: as §1
[21] = substrate: O=C(O)CNC(=S)Cc1ccccc1; assay: as §1
[22] = substrate: Nc1ccc(C(=O)NCC(=O)O)cc1; assay: as §1
[23] = substrate: O=C(O)CNC(=O)OCc1ccccc1; assay: as §1
[24] = substrate: O=C(O)CNC(=O)c1ccccc1O; assay: as §1
[25] = substrate: O=C(O)CNC(=O)CCCCCCCc1ccccc1; assay: as §1
[26] = substrate: O=C(O)CNC(=O)c1ccccc1I; assay: as §1
[27] = substrate: CCc1ccc(C(=O)NCC(=O)O)cc1; assay: as §1
[28] = substrate: O=C(O)CNC(=O)CNC(=O)CNC(=O)c1ccccc1; assay: as §1
[29] = substrate: O=C(O)CNC(=O)CCCCCc1ccccc1; assay: as §1
[30] = substrate: Cc1ccc(C(=O)NCC(=O)O)cc1; assay: as §1
[31] = substrate: O=C(O)CNC(=O)CCCCc1ccccc1; assay: as §1
[32] = substrate: O=C(O)CNC(=O)c1cccc(Cl)c1; assay: as §1
[33] = substrate: O=C(O)CNC(=O)[C@@H]1CCC(=O)N1; assay: as §1
[34] = substrate: O=C(O)CNC(=O)CCc1ccccc1; assay: as §1
[35] = substrate: CCCc1ccc(C(=O)NCC(=O)O)cc1; assay: as §1
[36] = substrate: Nc1ccccc1C(=O)NCC(=O)O; assay: as §1
[37] = substrate: O=C(O)CNC(=O)SCc1ccccc1; assay: as §1
[38] = substrate: COc1ccc(C(=O)NCC(=O)O)cc1; assay: as §1
[39] = substrate: O=C(O)CNC(=O)Nc1ccccc1; assay: as §1
[40] = substrate: O=C(O)CNC(=O)CNC(=O)c1ccccc1; assay: as §1
[41] = substrate: O=C(O)CNC(=O)C1CC1c1ccccc1; assay: as §1
[42] = substrate: C[C@@H](NC(=O)c1ccccc1)C(=O)O; assay: as §1
[43] = substrate: O=C(O)CNC(=O)c1ccc(Cl)cc1; assay: as §1
[44] = substrate: O=C(O)CNC(=O)c1ccco1; assay: as §1

## O=C(O)CONC(=O)c1ccccc1
[1]
  inhibition: < 5%

## NCC(=O)NNC(=O)OCc1ccccc1
[1]
  inhibition: < 5%

## O=C(O)CNC(=S)Nc1ccccc1
[1]
  inhibition: < 5%

## O=C(NCP(=O)(O)O)c1cccnc1
[2]
  Activity: Active
[1]
  inhibition: < 5%
[3]
  Activity: Active
[4]
  Activity: inactive

## O=C(NC(CSC(=O)c1ccccc1)C(=O)O)c1ccccc1 (single isomer, unassigned)
[1]
  inhibition: < 5%

## O=C(O)CSC(=S)Cc1ccccc1
[1]
  inhibition: < 5%
[5]
  Kis: 13 µM
[6]
  Kis: 7.9 µM
DU-145
  Activity: Active

## O=C(O)CSC(=S)CCc1ccccc1
[1]
  inhibition: < 5%
[5]
  Kis: 30 µM
[6]
  Kis: 9.4 µM

## O=C(O)CSC(=S)c1ccccc1
[1]
  inhibition: < 5%
[5]
  Kis: 49 µM
[6]
  Kis: 39 µM

## CCCCCCCCCCCC(=S)SCC(=O)O
[1]
  inhibition: < 5%

## O=C(O)CCSC(=S)Nc1ccccc1
[1]
  inhibition: < 5%

## O=C(O)COC(=O)Nc1ccccc1
[1]
  inhibition: < 5%

## CC(SC(=S)c1ccccc1)C(=O)O (racemic)
[1]
  inhibition: < 5%

## COC(=O)CNC(=O)[C@@H](NC(=O)[C@H](Cc1ccc(O)cc1)NS(=O)(=O)c1cccc2c(N(C)C)cccc12)C(C)C (Dansyl-Tyr-Val-Gly-OMe)
[6]
  Kis: 54 µM

## O=C(O)CSC(=S)Nc1ccccc1
[1]
  IC50: 3.5 mM

## CC(C#N)(CCC(=O)O)SC(=S)c1ccccc1 (stereo not given)
[1]
  inhibition: < 5%

## CC(C)C[C@H](NC(=O)[C@@H]1CCCN1)C(=O)NCC(=O)NO (H-Pro-Leu-Gly-{NHOH})
[1]
  inhibition: < 5%

## O=C(O)CNCc1ccccc1
[1]
  inhibition: < 5%

## Cc1ccc(C(=S)SCC(=O)O)cc1
[1]
  inhibition: < 5%

## O=C(O)CSc1ccccc1
[1]
  inhibition: < 5%

## O=C(NCC[C@H](O)C(=O)O)OCc1ccccc1
[1]
  inhibition: < 5%

## CC(NC(=S)c1ccccc1)C(=O)O (stereo not given)
[1]
  inhibition: < 5%

## O=C(O)CNC(=O)CNC(=O)CCl (ClAc-Gly-Gly-OH)
[7]
  Vmax(app): 8.9 s⁻¹
[8]
  Activity: 3.3
[9]
  Ratio: 2.1 ×10⁴ /M/s

## O=C(NO)c1ccccc1O
[1]
  inhibition: < 5%

## O=C(O)CNC(=S)CCc1ccccc1
[7]
  Vmax(app): 1.6 s⁻¹
[8]
  Activity: 6.8
[9]
  Ratio: 4.2 ×10⁴ /M/s

## O=C(O)CNC(=O)c1ccc(O)cc1
[7]
  Vmax(app): 5.8 s⁻¹
[8]
  Activity: 0.6
[9]
  Ratio: 3.5 ×10³ /M/s

## O=C(O)CNC(=O)CCCCCCCc1ccccc1
[7]
  Vmax(app): 8 s⁻¹
[8]
  Activity: 12
[9]
  Ratio: 7.6 ×10⁴ /M/s

## O=C(O)CNC(=O)Nc1ccccc1
[7]
  Vmax(app): 9.7 s⁻¹
[8]
  Activity: 4.4
[9]
  Ratio: 2.7 ×10⁴ /M/s

## O=C(O)CNC(=O)/C=C/c1ccco1
[7]
  Vmax(app): 3.4 s⁻¹
[8]
  Activity: 0.45
[9]
  Ratio: 2.8 ×10³ /M/s

## O=C(O)CNC(=S)Cc1ccccc1
[7]
  Vmax(app): 2.4 s⁻¹
[8]
  Activity: 16
[9]
  Ratio: 1 ×10⁵ /M/s

## O=C(N[C@H](CO)C(=O)O)c1ccccc1
[1]
  inhibition: < 5%

## O=C(O)CNC(=O)c1ccc([N+](=O)[O-])cc1
[7]
  Vmax(app): 4.2 s⁻¹
[8]
  Activity: 1.4
[9]
  Ratio: 8.9 ×10³ /M/s

## Nc1ccc(C(=O)NCC(=O)O)cc1
[7]
  Vmax(app): 5.6 s⁻¹
[8]
  Activity: 0.4
[9]
  Ratio: 2.2 ×10³ /M/s

## CCc1ccc(C(=O)NCC(=O)O)cc1
[7]
  Vmax(app): 3.6 s⁻¹
[8]
  Activity: 0.5
[9]
  Ratio: 3.1 ×10³ /M/s

## CC(Cc1ccccc1)C(=O)NCC(=O)O (stereo not given)
[7]
  Vmax(app): 18 s⁻¹
[8]
  Activity: 0.69
[9]
  Ratio: 4.3 ×10³ /M/s

## O=C(O)CNC(=O)c1cccc(Cl)c1
[7]
  Vmax(app): 7.8 s⁻¹
[8]
  Activity: 0.6
[9]
  Ratio: 3.6 ×10³ /M/s

## O=C(O)CNC(=O)c1ccccc1O
[7]
  Vmax(app): 4.9 s⁻¹
[8]
  Activity: 1.1
[9]
  Ratio: 7.1 ×10³ /M/s

## O=C(O)CNC(=O)[C@@H]1CCC(=O)N1 ([pGlu]-Gly-OH)
[7]
  Vmax(app): 9.3 s⁻¹
[8]
  Activity: 4.8
[9]
  Ratio: 3 ×10⁴ /M/s

B1: Peptidylglycine alpha-amidating monooxygenase (Rattus norvegicus), P14925 (protein)
chain: T1 sequence (whole entry)
[10]
  Km: 4300 µM
[11]
  Km: 520 µM
[12]
  Km: 420 µM
[13]
  Km: 470 µM
[14]
  Km: 230 µM
[15]
  Km: 1700 µM
[16]
  Km: 1400 µM
[17]
  Km: 1200 µM
[18]
  Km: 770 µM
[19]
  Km: 110 µM
[20]
  Km: 38 µM
[21]
  Km: 24 µM
[22]
  Km: 2600 µM
[23]
  Km: 590 µM
[24]
  Km: 860 µM
[25]
  Km: 100 µM
[26]
  Km: 3400 µM
[27]
  Km: 1200 µM
[28]
  Km: 310 µM
[29]
  Km: 51 µM
[30]
  Km: 1800 µM
[31]
  Km: 150 µM
[32]
  Km: 2200 µM
[33]
  Km: 310 µM
[34]
  Km: 940 µM
[35]
  Km: 1200 µM
[36]
  Km: 1400 µM
[37]
  Km: 59 µM
[38]
  Km: 820 µM
[39]
  Km: 360 µM
[40]
  Km: 78 µM
[41]
  Km: 900 µM
[42]
  Km: 84000 µM
[43]
  Km: 620 µM
[44]
  Km: 2700 µM
